The values that follow come from ChEMBL document CHEMBL1146049, “Novel dual inhibitors of calpain and lipid peroxidation with enhanced cellular activity” (Bioorg Med Chem Lett, 2006).

The structures appear in SMILES notation. Activity calls are given as the source filed them. The calls are words filed in the database; no cut-off is given here.

The target of experiment [1] is Calpain 1 (Homo sapiens, UniProt P07384). In words: (§1) Inhibition of isolated human calpain1. It counts as protein-complex assay. The essentials: (§2)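 Isolated human calpain 1 enzyme assay with Suc-Leu-Tyr-AMC as substrate; IC50 determined.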
Experiment [2] in a line: Inhibition of maitotoxin induced intracellular calpain in glioma C6 cells. It counts as functional, cell-based. The conditions noted are these: Rattus norvegicus. The method in brief:
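Rat glioma C6 cells were exposed to compound for 4 h, the last 3 h with maitotoxin to activate calpain. Intracellular calpain activity was read as cleavage of the fluorogenic substrate Suc-Leu-Tyr-AMC. IC50 values are means of three experiments.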

Experiment [3] concerns Radical scavenging activity. In words: Inhibition of ferrous induced lipid peroxidation in rat brain microsomes. It counts as functional.
Experiment [4] in a line: Ratio of pIC50 (rat calpain/human calpain 1). The method in brief: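 pRatio = −log(intracellular calpain IC50 / human calpain 1 IC50). The intracellular IC50 comes from glioma C6 cells, which were exposed to compound for 4 h in total, including 3 h with maitotoxin to induce calpain activation, with Suc-Leu-Tyr-AMC as substrate. The enzymatic IC50 comes from isolated human calpain 1 with the same substrate.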

Experiment [5] has as its target Cathepsin B (Homo sapiens) (UniProt P07858). In words: Inhibition of cathepsinB.
A further experiment concerns the target T1, Caspase-3 (Homo sapiens) (UniProt P42574).
T1 sequence (whole entry): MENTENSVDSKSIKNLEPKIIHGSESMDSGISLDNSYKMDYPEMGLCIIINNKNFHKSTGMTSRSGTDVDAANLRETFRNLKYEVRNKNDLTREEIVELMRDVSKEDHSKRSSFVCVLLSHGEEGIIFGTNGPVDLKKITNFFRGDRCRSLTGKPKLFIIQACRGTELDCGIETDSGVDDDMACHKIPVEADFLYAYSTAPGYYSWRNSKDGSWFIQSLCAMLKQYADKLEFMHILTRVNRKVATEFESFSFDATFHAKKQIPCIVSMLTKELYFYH
In words: Inhibition of caspase3.

Experiment [6] concerns the target Chymotrypsinogen A (Bos taurus) (UniProt P00766). In words: Inhibition of alpha chymotrypsin.
Experiment [7] has as its target T2, Calpain 1 (Homo sapiens, UniProt P04632+P07384).
T2 sequence (P04632 whole entry): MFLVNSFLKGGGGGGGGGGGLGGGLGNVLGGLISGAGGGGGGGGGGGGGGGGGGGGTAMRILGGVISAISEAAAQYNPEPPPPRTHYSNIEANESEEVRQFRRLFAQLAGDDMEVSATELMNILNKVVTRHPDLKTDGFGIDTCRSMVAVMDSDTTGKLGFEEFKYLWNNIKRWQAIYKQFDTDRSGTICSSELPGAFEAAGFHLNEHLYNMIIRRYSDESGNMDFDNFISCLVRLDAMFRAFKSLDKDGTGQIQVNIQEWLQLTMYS
T2 sequence (P07384 whole entry): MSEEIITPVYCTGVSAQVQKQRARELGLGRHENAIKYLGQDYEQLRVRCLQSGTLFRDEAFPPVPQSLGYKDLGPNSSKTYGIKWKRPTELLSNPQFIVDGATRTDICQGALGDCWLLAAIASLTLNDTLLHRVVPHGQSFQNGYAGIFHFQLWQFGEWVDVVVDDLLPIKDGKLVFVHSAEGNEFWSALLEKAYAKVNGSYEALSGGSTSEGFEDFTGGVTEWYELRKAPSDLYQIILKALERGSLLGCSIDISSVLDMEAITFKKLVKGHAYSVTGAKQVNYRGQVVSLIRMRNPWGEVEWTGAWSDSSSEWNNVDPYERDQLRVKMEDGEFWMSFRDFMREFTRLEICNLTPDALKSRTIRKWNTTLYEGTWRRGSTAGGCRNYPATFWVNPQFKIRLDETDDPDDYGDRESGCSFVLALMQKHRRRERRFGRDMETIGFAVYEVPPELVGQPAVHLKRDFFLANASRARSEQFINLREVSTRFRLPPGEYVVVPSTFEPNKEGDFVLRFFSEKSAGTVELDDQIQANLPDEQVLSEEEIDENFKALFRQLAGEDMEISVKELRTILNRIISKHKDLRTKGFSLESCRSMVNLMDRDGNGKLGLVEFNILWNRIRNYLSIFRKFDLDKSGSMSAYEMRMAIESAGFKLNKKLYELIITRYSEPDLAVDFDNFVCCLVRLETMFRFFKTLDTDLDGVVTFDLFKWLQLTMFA
The experiment is described as §1. It counts as protein-complex assay. The method in brief:
as §2

As a reminder, the IC50 is the concentration at which inhibition is half-maximal. Turning to `CC(C)C[C@H](NC(=O)c1ccc2c(c1)Nc1ccccc1S2)C(=O)N[C@@H](CC(C)C)C(=O)N[C@H]1CCOC1O` (some centres not stated), the concentration for half-maximal inhibition (IC50) on Calpain 1 [1] worked out at 85.5 nM; in experiment [2] it was 1800 nM; in experiment [3], 1100 nM.
In the same order, the values of `CC(=O)OC1OCC[C@@H]1NC(=O)[C@H](CC(C)C)NC(=O)[C@H](CC(C)C)NC(=O)c1ccc2c(c1)Nc1ccccc1S2` (some centres not stated) are 905 nM, 1700 nM and 2310 nM.
With `CC(C)C[C@H](NC(=O)CNC(=O)COc1ccc2c(c1)Nc1ccccc1S2)C(=O)N[C@H]1CCOC1O` (some centres not stated), the figures for the IC50 (against Calpain 1 [1]; in experiment [2]) were 8 nM and 63000 nM, respectively. For the same compound, the Negative log of IC50 ratio (cellular/enzyme) in experiment [4] is -0.9. Moreover, the outcome in experiment [5] was Active. Further, the outcome (on Caspase-3 (Homo sapiens); in experiment [6]) was inactive.
For the compound `CC(C)C[C@H](NC(=O)COc1ccc2c(c1)Nc1ccccc1S2)C(=O)N[C@@H](CC(C)C)C(=O)N[C@H]1CCOC1O` (stereo in doubt; 6d), the concentration for half-maximal inhibition (IC50) on Calpain 1 [7] came out at 105 nM; in experiment [3], 333 nM.
Take `CC(C)C[C@H](NC(=O)[C@H](C)NC(=O)COc1ccc2c(c1)Nc1ccccc1S2)C(=O)N[C@H]1CCOC1O` (some centres not stated): the results for the IC50 (against Calpain 1 [1]; in experiment [2]) were 25 nM and 15000 nM, respectively. Also, the Negative log of IC50 ratio (cellular/enzyme) in experiment [4] was determined as 0.22. Also, the result in experiment [5] was Active. The outcome (on Caspase-3 (Homo sapiens); in experiment [6]) was inactive.
Regarding `CC(C)C[C@H](NC(=O)[C@H](CO)NC(=O)COc1ccc2c(c1)Nc1ccccc1S2)C(=O)N[C@H]1CCOC1O` (some centres not stated), the IC50 against Calpain 1 [1] is 48.7 nM; in experiment [2], 3000 nM. Besides, the Negative log of IC50 ratio (cellular/enzyme) in experiment [4] is 1.21. The result in experiment [5] was Active. For the same compound, the result (at Caspase-3 (Homo sapiens); in experiment [6]) was inactive.
In the case of `CC(C)C[C@H](NC(=O)[C@@H](NC(=O)COc1ccc2c(c1)Nc1ccccc1S2)C(C)C)C(=O)N[C@H]1CCOC1O` (some centres not stated), the IC50 on Calpain 1 [1] came out at 75.9 nM; in experiment [2] it was 1000 nM. In addition, the Negative log of IC50 ratio (cellular/enzyme) in experiment [4] turned out to be 1.88. The result in experiment [5] was Active. In addition, the outcome (on Caspase-3 (Homo sapiens); in experiment [6]) was inactive.
Turning to `CC(C)C[C@H](NC(=O)[C@@H](NC(=O)COc1ccc2c(c1)Nc1ccccc1S2)[C@H](C)O)C(=O)N[C@H]1CCOC1O` (some centres not stated), the values for the concentration for half-maximal inhibition (IC50) (against Calpain 1 [1]; in experiment [2]) were 38 nM and 2000 nM, respectively. Besides, the Negative log of IC50 ratio (cellular/enzyme) in experiment [4] is 1.28. The outcome in experiment [5] was Active. Further, the result (at Caspase-3 (Homo sapiens); in experiment [6]) was inactive.
With `CC(C)C[C@H](NC(=O)Cc1ccc2c(c1)Nc1ccccc1S2)C(=O)N[C@@H](CC(C)C)C(=O)N[C@H]1CCOC1O` (some centres not stated), the IC50 against Calpain 1 [1] was determined as 55.4 nM; in experiment [2] it was 2500 nM; in experiment [3], 966 nM.
On to `CCC[C@H](NC(=O)COc1ccc2c(c1)Nc1ccccc1S2)C(=O)N[C@@H](CC(C)C)C(=O)N[C@H]1CCOC1O` (some centres not stated), for which the half-inhibitory concentration (IC50) on Calpain 1 [1] was determined as 151 nM; in experiment [2] it was 600 nM. In addition, the Negative log of IC50 ratio (cellular/enzyme) in experiment [4] is 2.4. Besides, the outcome in experiment [5] was Active. The result (at Caspase-3 (Homo sapiens); in experiment [6]) was inactive.
Take `CC(C)C[C@H](NC(=O)[C@@H](NC(=O)COc1ccc2c(c1)Nc1ccccc1S2)c1ccccc1)C(=O)N[C@H]1CCOC1O` (some centres not stated): the concentration for half-maximal inhibition (IC50) came to 222 nM against Calpain 1 [1] and 5000 nM in experiment [2]. Further, the Negative log of IC50 ratio (cellular/enzyme) in experiment [4] was 1.65. In addition, in experiment [5], the outcome was Active. The result (at Caspase-3 (Homo sapiens); in experiment [6]) was inactive.
In the case of `CC(C)C[C@H](NC(=O)COc1ccc2c(c1)Nc1ccccc1S2)C(=O)N[C@@H](CC(C)C)C(=O)N[C@H]1CCOC1O` (stereo in doubt; 6d-08) [listing 1 of 2 here], the Negative log of IC50 ratio (cellular/enzyme) in experiment [4] is 2.24. In addition, the outcome in experiment [5] was Active. Moreover, the outcome (at Caspase-3 (Homo sapiens); in experiment [6]) was inactive.
As for `CC(C)C[C@H](NC(=O)C(C)(C)NC(=O)COc1ccc2c(c1)Nc1ccccc1S2)C(=O)N[C@H]1CCOC1O` (some centres not stated), the IC50 on Calpain 1 [1] came out at 138 nM; in experiment [2], 30000 nM. For the same compound, in experiment [4], the Negative log of IC50 ratio (cellular/enzyme) came to 0.66. Besides, in experiment [5], the result was Active. For the same compound, the outcome (at Caspase-3 (Homo sapiens); in experiment [6]) was inactive.
Turning to `CC(C)C[C@H](NC(=O)[C@@H](NC(=O)COc1ccc2c(c1)Nc1ccccc1S2)C(C)(C)C)C(=O)N[C@H]1CCOC1O` (some centres not stated), the IC50 worked out at 354 nM at Calpain 1 [1] and 4000 nM in experiment [2]. Also, the Negative log of IC50 ratio (cellular/enzyme) in experiment [4] worked out at 1.95. Besides, the outcome in experiment [5] was Active. Also, the outcome (on Caspase-3 (Homo sapiens); in experiment [6]) was inactive.
With `CC(C)C[C@H](NC(=O)COc1ccc2c(c1)Nc1ccccc1S2)C(=O)N[C@@H](CC(C)C)C(=O)N[C@H]1CCOC1O` (stereo in doubt; 6d-08) [listing 2 of 2 here], the IC50 on Calpain 1 [1] came out at 105 nM; in experiment [2], 600 nM.
For `CC(C)C[C@H](NC(=O)[C@H](NC(=O)COc1ccc2c(c1)Nc1ccccc1S2)C(C)C)C(=O)N[C@H]1CCOC1O` (some centres not stated), the IC50 against Calpain 1 [1] worked out at 553 nM; in experiment [2], 16000 nM. For the same compound, the Negative log of IC50 ratio (cellular/enzyme) in experiment [4] stood at 1.54. Further, the result in experiment [5] was Active. Besides, the result (at Caspase-3 (Homo sapiens); in experiment [6]) was inactive.
On to `Cc1cc(C(C)(C)C)c(O)c(C(C)(C)C)c1` [BUTYLATED HYDROXYTOLUENE], for which, in experiment [3], the IC50 came out at 3250 nM.
For `CC[C@H](NC(=O)COc1ccc2c(c1)Nc1ccccc1S2)C(=O)N[C@@H](CC(C)C)C(=O)N[C@H]1CCOC1O` (some centres not stated), the results for the IC50 (against Calpain 1 [1]; in experiment [2]) were 88.6 nM and 800 nM, respectively. The Negative log of IC50 ratio (cellular/enzyme) in experiment [4] came out at 2.05. Moreover, the outcome in experiment [5] was Active. Moreover, the outcome (at Caspase-3 (Homo sapiens); in experiment [6]) was inactive.
Take `CC(C)C[C@H](NC(=O)CCc1ccc2c(c1)Nc1ccccc1S2)C(=O)N[C@@H](CC(C)C)C(=O)N[C@H]1CCOC1O` (some centres not stated): the IC50 is 150 nM on Calpain 1 [1], 10000 nM in experiment [2] and 3300 nM in experiment [3].
